This is a sample that favours compounds with a hit; in the whole collection about 1% have one here.
Yeast eIF2B: eIF2B (yeast) activity modulation | S. cerevisiae eIF2B-epsilon R284H, GCN4-lacZ luminescence | inhibition, % at 25 µM (by protocol) | 27,000 tested, 0.91% active | AID 688;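 active = mutant luminescence inhibited past about 50% while wild type luminescence and mutant growth stay under set limits, limit read from the data; inconclusive = mutant versus wild type luminescence inhibition gap past a set limit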
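System: Yeast eIF2B-epsilon R284H mutant carrying GCN4–beta-galactosidase fusion | Read-out basis: Percent inhibition, luminescence and growth | Compound: 25 µM single dose | Times: 16 h at 30 °C exposure | Measured by: Luminescence and A595 | Buffer or medium: YPD medium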
Yeast growth tox: Compounds toxic to wild-type S. cerevisiae growth | A595 turbidity, 16 h | growth inhibition, % at 25 µM (by protocol) | 30,000 tested, 0.3% active | AID 685;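 active = mutant and wild-type yeast strains alike exhibit over 30% growth inhibition; inconclusive = a strain exceeds 50% while the second remains under 30%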;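 also: 0% = untreated cell controls and 100% = YPD media blanks without cells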
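Schedule: 16 h growth with compound, 30 °C. System: yeast, wild-type or eIF2Bepsilon-R284H mutant. Doses: one dose, 25 µM compound[…]. Buffer or medium: YPD. Signal: turbidity measured as absorbance at 595 nm. Read-out basis: growth inhibition (%) versus cell controls and blanks.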
An asterisk follows results filed as active; ? = inconclusive; . = no result given; ! = not confirmed by another sample.

SMILES | Yeast eIF2B | Yeast growth tox
O=C(CNS(=O)(=O)c1ccc(Br)s1)N1CCC(N2CCCCC2)CC1 | 20 | 5
C=CCOC(=O)N1CCN(c2cccc(C(F)(F)F)c2)CC1 | 18 | 1
COc1ccc(OC)c(NC(=O)Nc2ccc(Cl)cc2)c1 | . | 31
O=C1CC(N2CCN(c3ccc(F)cc3)CC2)C(=O)N1Cc1cccs1 (configuration not stated) | 5 | 2
COc1ccccc1NC(=O)CSc1nc(O)cc(=O)n1C | 53* | -21
CC(C)OC(=O)CCc1nc2ccccc2[nH]c1=O | 61* | 2
Cc1cc2c(c(=O)n1CC1CCCO1)C(c1ccco1)C(C#N)=C(N)O2 (configuration not stated) | 64* | 8
O=C(Nc1ccc2c(c1)CCC2)C1CCCO1 (configuration not stated) | 21 | 5
CC(NC(=O)c1cccs1)C(=O)NC1=NCCS1 (configuration not stated) | 23 | .
O=C(CSc1nnc(-c2ccco2)o1)NC(=O)Cc1ccccc1 | 24 | 8
COc1ccccc1Nc1nc(C)cc(C)c1C(N)=O | 52* | -12
CN(CC(=O)Nc1ccccn1)S(=O)(=O)c1ccc(Cl)cc1 | 0 | -10
COC(=O)c1ccc(NS(=O)(=O)N(C)C)cc1 | 60* | -7
CN1CCc2nc(SCC(=O)Nc3ccc(Cl)cc3)c(C#N)cc2C1 | 62* | -14
CC(C)C(=O)N1CCN(C2=NS(=O)(=O)c3ccccc32)CC1 | 53* | -9
CCOC(=O)Cn1c(=O)c(-c2ccccc2NCc2ccccc2)nc2ccccc21 | 58* | -30
C=CCOC(=O)C1=C(C)Nc2nc3ccccc3n2C1c1ccncc1 (configuration not stated) | 63* | -18
Cc1ccc(-c2cc(-c3ccccc3Cl)[nH]n2)c(O)c1 | 30 | 64*
Cc1cc(=O)oc2ccc(OCC(=O)N3CCc4ccccc43)cc12 | 50* | 5
c1ccc2c(N3CCCC3)nc(-c3ccncc3)nc2c1 | -4 | .
CCN(C(=O)CN1CCN(c2ccc(OC)cc2)CC1)c1c(N)n(Cc2ccccc2)c(=O)[nH]c1=O | 19 | 17
CC(C)CNC(=O)c1cccc(NC(=O)C2CCCO2)c1 (configuration not stated) | 31 | -10
COc1cc(C)ccc1OCCCON1C(=O)CCC1=O | 23 | 15
Cc1ccc(NC(=S)N2CCC(N(C)CC3CCCO3)CC2)c(C)c1 (configuration not stated) | 12 | 6
COc1cc(NC(=O)c2ccccc2)c(OC)cc1Cl | -3 | 9
SMILES | Yeast eIF2B | Yeast growth tox
CCOc1cc(-c2nc(-c3ccc(C)nc3OCC)no2)cc(OCC)c1OCC | 56* | .
CCN1CCN(c2cc(-c3ccccc3)nc3cc(-c4cccc(F)c4)nn23)CC1 | 53* | .
N#C/C(=C/c1ccc(N2CCCCC2)o1)c1cccc(F)c1 | . | 13
O=C(c1cccs1)N1CCCC1 | 5 | 0
CCOC(=O)CSc1nc2ccccc2n1CC(=O)NC(C)(C)C | 18 | 15
CCCCN(C)CCCNC(=O)c1ccc(N2CCCC2=O)cc1 | 6 | -2
O=C(NC1CCCCC1)Nn1c(-c2ccccc2)nc2ccccc2c1=O | 15 | 6
CCCCCC(=O)Nc1ccc(N2CCN(C(=O)CCC)CC2)cc1 | 5 | -4
COc1cccc(CNCCSc2nnnn2C)c1OC | 1 | 20
COC(=O)c1ccccc1NC(=O)/C=C/c1cc(OC)c(OC)c(OC)c1 | 17 | -20
Nc1nnc(SC2CC(=O)N(c3ccccc3)C2=O)s1 (configuration not stated) | 4 | 62*
Fc1ccc(SCCc2ccncc2)cc1 | . | 59*!
c1ccc(CN2CCN(c3nc(N4CCOCC4)c4ccccc4n3)CC2)cc1 | 7 | 8
Cc1ccc(-c2cc3nc(-c4ccccc4)cc(N4CCOCC4)n3n2)cc1 | . | -30
CCOC(=O)CSc1nc2ccccc2c(=O)n1CCC(=O)NCCc1ccc(OC)c(OC)c1 | 19 | 21
CSCCC(NC(=O)c1ccccc1)C(=O)NCc1ccco1 (configuration not stated) | 17 | -1
O=C(NCC1(c2ccccc2)CCCC1)C(=O)N1CCOCC1 | -6 | -7
COc1ccc(CNC(=O)C(c2ccc(C)o2)N(Cc2cccs2)C(=O)Cc2cccs2)cc1 (configuration not stated) | 4 | -28
COc1cc2[nH]c(=S)n(N(C(C)=O)C(C)=O)c(=O)c2cc1OC | . | 27
COC(=O)c1cc2occc2n1CC(=O)Nc1cc(OC)cc(OC)c1 | 7 | -27
CCCC(=O)N1CCN(C2=NS(=O)(=O)c3ccccc32)CC1 | 44 | 9
Nc1nc2ccc(-c3nc4ccccc4o3)cc2s1 | 24 | 21
CCCCCOC(=O)Nc1nnc(CCC)s1 | 51* | 1
CCOC(=O)C(C(=O)OCC)C(C(=O)OCC)N1CCOCC1 (configuration not stated) | 5 | 33*
CCOC(=O)c1c(NC(=O)CN(C)C)sc(C(=O)N(CC)CC)c1C | 23 | -8
SMILES | Yeast eIF2B | Yeast growth tox
Cc1cc(=O)oc2cc(OCC(=O)N3CCCc4ccccc43)ccc12 | -7 | 3
COc1ccc(OCC(=O)Nc2ccc(N3CCOCC3)cc2)cc1 | 21 | 6
COc1ccc2[nH]c(=O)c(CNc3cccc(C)c3)cc2c1 | -8 | 17
Nc1nc(SCC(=O)NCCC(c2ccccc2)c2ccccc2)n[nH]1 | -6 | -1
CCOC(=O)CSc1nnc2n(C3CCCCC3)c(=O)c3c4c(sc3n12)CCCC4 | 11 | -3
Oc1ccccc1-c1nnc(-c2ccc(C(F)(F)F)cc2)o1 | 53* | -4
Cc1cc(C)n(-c2cc(=O)n(C)c(=O)n2C)n1 | 51* | -3
O=C(Nc1ccc(Oc2cccc3ccccc23)cc1)c1ccco1 | . | 20
CN1CCN(S(=O)(=O)c2ccc(NC(=O)Nc3cccc(Cl)c3)cc2)CC1 | . | -8
CC(C)CCNC(=O)CN(Cc1ccc2c(c1)OCO2)C(=O)Cn1nnc(-c2cccs2)n1 | -2 | .
CCCn1c(SCC(=O)Nc2nc3c(s2)CCCC3)nc2c1c(=O)n(C)c(=O)n2C | 55* | -35
Cc1ccc2c(c1)N(CC(=O)NCc1cccnc1)C(=O)CO2 | 59* | 3
COc1cccc(-n2c(C)c(C(C)=O)c(C(C)=O)c2C)c1 | 45 | 9
CCC(=O)Nc1ccc(Nc2ccccc2)cc1 | 4 | 8
CCC(=O)NCCSc1c[nH]c2ccccc12 | 62* | 22
O=C(Nc1ccccc1OC(F)F)c1ccc(Br)o1 | 24 | 9
CCc1ccccc1N(CC(=O)N1CCN(c2ccccc2)CC1)S(C)(=O)=O | 20 | 23
Cc1cc(C)n2nc(C(=O)OCCOc3ccc(F)cc3)nc2n1 | -13 | 3
Cc1cc2n(c(=O)c1C#N)CCCN2c1cccc(Cl)c1 | 45 | -3
Clc1ccc2c(c1)C(N1CCNCC1)Cc1ccccc1S2 (configuration not stated) | 41 | 86*
COc1cc2[nH]c(=S)n(C3CCCC3)c(=O)c2cc1OC | 3 | 32*
O=C(OC(C(=O)NCc1cccs1)c1ccccc1Cl)c1ccco1 (configuration not stated) | 16 | -2
O=C(Nc1ccc(Cl)c(Cl)c1)C1CC(=O)N(c2ccc(Br)cc2)C1 (configuration not stated) | 61 | 79*

Screens deposited in PubChem by PCMD.
